In ChEMBL document CHEMBL1649302, “New small-molecule inhibitor class targeting human immunodeficiency virus type 1 virion maturation” (Antimicrob Agents Chemother, 2009):
The source made the active and inactive calls. No cut-off for these calls is given here.

Legend:
[1] = system: Human immunodeficiency virus 1; assay: Antiviral activity against HIV1 assessed as inhibition of virion maturation-associated CA/SP1 processing at 2 times EC90; type: functional, organism-based
[2] = system: Human immunodeficiency virus 1; assay: Antiviral activity HIV1 96USHIPS7 infected in human PBMC after 7 days by scintillation counting; type: functional, organism-based; details: Human immunodeficiency virus 1, 96USHIPS7, 168 h
Summary of the method: (§1)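 Fresh PBMCs from HIV/HBV-seronegative donors were PHA-stimulated (4 μg/ml, 48–72 h) and kept with IL-2 (20 U/ml), with at least two donors pooled. Cells were seeded at 5 × 10⁴/well and infected (final MOI ≅0.1) with nine compound concentrations in triplicate wells. After 7 days, reverse transcriptase activity was measured in cell-free supernatant.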

[3] = system: Human immunodeficiency virus 1; assay: Antiviral activity HIV1 91US056 infected in human PBMC after 7 days by scintillation counting; type: functional, organism-based; details: Human immunodeficiency virus 1, 91US056, 168 h; summary of the method: as §1
[4] = Cytotoxicity against human PM1 cells after 5 days by XTT assay; type: cell-based
Summary of the method: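 CC50 in uninfected PM1 cells was measured by the XTT dye-reduction method: XTT/PMS for 4 h, absorbance at 450 nm, 50% of compound-free formazan.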

[5] = system: Human immunodeficiency virus 1; assay: Antiviral activity against HIV1 harboring capsid I201V mutant protein infected in human HeLa cells assessed as decrease in viral infection after 72 hrs by beta-galactosidase reporter gene assay; type: functional, organism-based; details: Human immunodeficiency virus 1, HeLa
[6] = system: Human immunodeficiency virus 1; assay: Selectivity ratio of EC50 for HIV1 harboring spacer peptide A1V mutant protein infected in human HeLa cells to EC50 for wild type HIV1 infected in human HeLa cells; type: functional
Summary of the method: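 MT-2 cells were infected for 2 h with wild-type NL4-3 or recombinant NL4-3 carrying CA I201V or SP1 A1V. They were then cocultured with HeLa CD4 LTR/beta-Gal indicator cells in serially diluted compound. Beta-gal reporter was read after 4 days. EC50s are means ± SD of 3–6 experiments. Fold change is mutant EC50 divided by wild-type EC50.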

[7] = Therapeutic index, ratio of CC50 for human PBMC to EC50 for HIV1 92US076 infected in human PBMC; details: read-out: TI
Summary of the method: (§2)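 PHA-stimulated (4 μg/ml, 48 to 72 h) PBMCs pooled from at least two seronegative donors, kept with 20 U/ml IL-2, plated at 5 × 10⁴ cells/well. Infected with clinical isolate (final MOI ≅0.1) alongside nine compound concentrations in triplicate wells, 7 days. Supernatant reverse transcriptase activity measured. TI is mean PBMC CC50 divided by mean EC50.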

[8] = system: Human immunodeficiency virus 1; assay: Antiviral activity against HIV1 Ba-L infected in human PM1 cells assessed as inhibition of viral p24 antigen production after 5 days; type: functional, organism-based; details: Human immunodeficiency virus 1, Ba-L, PM1, 120 h
Summary of the method: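 PM1 cells (NL4-3, Ba-L) or MT-2 cells (92HT594, 92HT599) were infected at MOI 0.16 for 2 h and washed. They were plated at 1 × 10⁴ cells/well (2 × 10⁵/ml) onto half-log compound dilutions. Supernatant p24 was quantified by ELISA at day 5. EC50 was the concentration giving a 50% decrease versus infected, compound-free cells.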

[9] = Therapeutic index, ratio of CC50 for human PBMC to EC50 for HIV1 93BR029 infected in human PBMC; details: read-out: TI
Summary of the method: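 Frozen PHA-stimulated (1.5 μg/ml, 3 days) buffy-coat PBMCs pooled from three or four seronegative donors. Infected with a TCID50-based virus input per 10⁶ cells for 1 h at 37°C, then pelleted and resuspended in 10 ng/ml IL-2. Plated at 4 × 10⁵ cells/ml on compound dilutions for 7 days at 37°C. Supernatant RT measured by Quan-T-RT. TI is mean CC50 divided by mean EC50.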

[10] = Therapeutic index, ratio of CC50 for human PBMC to EC50 for HIV1 93BR021 infected in human PBMC; details: read-out: TI; summary of the method: as §2
[11] = system: Human immunodeficiency virus 1; assay: Antiviral activity against HIV1 RF infected in human MT2 cells assessed as protection against virus-induced cytopathogenicity after 6 days by XTT assay; type: functional, organism-based; details: Human immunodeficiency virus 1, RF, MT2, 144 h
Summary of the method: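 Host cells were infected with NL4-3 or IIIB (MOI 0.08) or RF (MOI 0.025–0.819) and seeded at 2 × 10⁴/well onto half-log compound dilutions. After 6 days, XTT/PMS was added for 4 h and formazan was read at 450 nm. EC50 was the concentration giving 50% of the formazan of uninfected, compound-free cells.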

[12] = Therapeutic index, ratio of CC50 for human PBMC to EC50 for HIV1 92BR014 infected in human PBMC; details: read-out: TI; summary of the method: as §2
[13] = Cytotoxicity against human CEM-SS cells after 6 days by XTT assay; type: cell-based
Summary of the method: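 Uninfected cells were incubated with half-log compound dilutions for 6 days, then given XTT/PMS for 4 h and read at 450 nm. CC50 was the concentration reducing formazan to 50% of uninfected, compound-free cells. Values are means ± SD from 3–5 experiments or individual values.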

CC(C)(C)c1ccc(C(Cn2cccc(C(F)(F)F)c2=O)NC2Cc3ccccc3C2)cc1 (stereo not drawn)
inhibition [1]: Active | EC50 [2]: > 17 µM | EC50 [3]: > 17 µM | CC50 at 120 h [4]: 19 µM | EC50 [5]: > 10 µM | Ratio EC50 [6]: >16 | selectivity ratio [7]: 2430 | EC50 [8]: 5.3 µM | selectivity ratio [9]: 30 | selectivity ratio [10]: 425 | EC50 [11]: > 16 µM | selectivity ratio [12]: 2 | CC50 at 144 h [13]: 20 µM
